From ChEMBL document CHEMBL5370536, “Design, synthesis, and biological activity of dual monoamine oxidase A and heat shock protein 90 inhibitors, N-Methylpropargylamine-conjugated 4-isopropylresorcinol for glioblastoma” (Eur J Med Chem, 2023)
Active and inactive are the calls of the source. The rule behind the calls is not given here.

Key:
U-251 [1] = experiment: Downregulation of HER2 expression in human Temozolomide-resistant U-251 cells incubated for 24 hrs by Western blot analysis; type: functional, cell-based; conditions: dose 0.1-3 µM
[2] = Antitumor activity against mouse GL26 cells xenografted in C57BL/6J mouse model assessed as tumor growth inhibition at 25 mg/kg, ip administered daily for 3 days followed by every 3 days for 14 days by caliper method relative to control; type: functional; conditions: GL26, 336 h, time 14 day, read-out: TGI
Method in brief: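 Male C57BL/6J mice aged 8-9 weeks received 2 × 10⁵ GL26 cells subcutaneously in the lower back. From day 9 after implantation, once tumours were palpable, 25 mg/kg was given i.p. daily for 3 days and then every 3 days over 14 days. Caliper volume was length × width² ÷ 2. TGI% was taken relative to the mean tumour size of the vehicle group.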

A 172 = experiment: Antiproliferative activity against human A-172 cells assessed as inhibition of cell growth measured after 72 hrs by CCK8 method; type: functional, cell-based; conditions: A 172, 72 h
Method in brief: (§1)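 Cell lines from ATCC or from patient surgical specimens (P1S, P3, P3R), kept in DMEM with 10% FBS and 1% penicillin/streptomycin at 37°C, 5% CO₂. P3R medium also held 50 μM TMZ. Cells were seeded at 2×10³/well 24 h before compound, then exposed 72 h.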

K562 = experiment: Growth inhibition of human K562 cells incubated for 48 hrs by SRB assay; type: functional
Method in brief: (§2)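 NCI-60 panel screen: cells seeded at 5000 to 40000 per well according to doubling time, 24 h before drug addition at various concentrations. A time-zero plate was TCA-fixed at drug addition. After 48 h drug exposure, growth was read by sulforhodamine B staining. Percent growth = [(Ti − Tz)/(C − Tz)] × 100, and GI50 is the concentration at which this equals 50.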

GL26 [3] = experiment: Downregulation of IFN-gamma induced PD-L1 expression in mouse GL26 cells incubated for 24 hrs by flow cytometry analysis; type: functional, cell-based
Method in brief: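 GL26 cells at 3.6 × 10⁵ per well were treated at various concentrations with or without 10 ng/mL IFN-γ for 24 h. Cells were stained with goat anti-PD-L1 for 1 h in PBS/0.05% BSA, then FITC donkey anti-goat for 1 h, and read by flow cytometry. MFI was normalised to the secondary-antibody-only isotype control and expressed as an MFI ratio.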

[4] = target: T1, Amine oxidase [flavin-containing] A (Mus musculus, UniProt Q64133); experiment: Inhibition of MAO A in mouse GL26 cells preincubated for 20 mins followed by 14C-labeled 5-hydroxytryptamine addition and measured after 20 mins by scintillation counter analysis; type: cell-based
T1 sequence (Q64133 whole entry): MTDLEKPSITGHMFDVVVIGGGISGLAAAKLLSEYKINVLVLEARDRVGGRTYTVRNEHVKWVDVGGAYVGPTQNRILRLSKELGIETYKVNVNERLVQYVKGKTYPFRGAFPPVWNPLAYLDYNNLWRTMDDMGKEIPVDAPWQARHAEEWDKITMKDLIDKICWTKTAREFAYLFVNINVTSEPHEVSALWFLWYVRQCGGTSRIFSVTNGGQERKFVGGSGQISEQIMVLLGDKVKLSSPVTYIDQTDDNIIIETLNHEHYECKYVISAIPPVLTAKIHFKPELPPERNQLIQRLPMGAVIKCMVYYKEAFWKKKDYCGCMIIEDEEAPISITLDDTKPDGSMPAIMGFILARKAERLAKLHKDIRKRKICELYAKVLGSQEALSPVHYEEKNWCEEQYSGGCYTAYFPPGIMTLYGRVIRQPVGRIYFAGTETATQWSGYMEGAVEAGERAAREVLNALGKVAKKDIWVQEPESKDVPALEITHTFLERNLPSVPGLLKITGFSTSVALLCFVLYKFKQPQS

SF-268 = experiment: Growth inhibition of human SF-268 cells incubated for 48 hrs by SRB assay; type: functional; method in brief: as §2
A549 = experiment: Growth inhibition of human A549 cells incubated for 48 hrs by SRB assay; type: functional; method in brief: as §2
[5] = Antiproliferative activity against human patient-derived P3 cell assessed as inhibition of cell growth measured after 72 hrs by CCK8 method; type: functional, cell-based; method in brief: as §1
[6] = Antiproliferative activity against human patient-derived TMZ-resistant GBM cells with MGMT negative P3R cell assessed as inhibition of cell growth measured after 72 hrs by CCK8 method; type: functional, cell-based; method in brief: as §1
SW-620 = experiment: Growth inhibition of human SW-620 cells incubated for 48 hrs by SRB assay; type: functional; method in brief: as §2
SNB-75 = experiment: Growth inhibition of human SNB-75 cells incubated for 48 hrs by SRB assay; type: functional; method in brief: as §2
U-251 [7] = experiment: Growth inhibition of human U-251 cells incubated for 48 hrs by SRB assay; type: functional; method in brief: as §2
SF-539 = experiment: Growth inhibition of human SF-539 cells incubated for 48 hrs by SRB assay; type: functional; method in brief: as §2
RPMI-8226 = experiment: Growth inhibition of human RPMI-8226 cells incubated for 48 hrs by SRB assay; type: functional; method in brief: as §2
[8] = Antiproliferative activity against human U373 MG cells assessed as inhibition of cell growth measured after 72 hrs by CCK8 method; type: functional, cell-based, U-373MG ATCC; method in brief: as §1
[9] = Antiproliferative activity against mouse GL26 cells assessed as inhibition of cell growth measured after 48 hrs by MTT assay; type: functional, cell-based; conditions: GL26, 48 h
Method in brief: (§3)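 Cells plated at 5×10³ per well 24 h before compound and grown in DMEM with 10% FBS at 37°C, 5% CO₂. After 48 h exposure, the medium was replaced with 0.5 mg/mL MTT for 3 h. Formazan was dissolved in DMSO and read at 570 nm.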

GL26 [10] = experiment: Downregulation of Akt phosphorylation expression at Ser 473 residues in mouse GL26 cells incubated for 24 hrs by Western blot analysis; type: functional, cell-based; conditions: dose 0.1-3 µM
U-251 [11] = experiment: Upregulation of HSP70 expression in human Temozolomide-resistant U-251 cells incubated for 24 hrs by Western blot analysis; type: functional, cell-based; conditions: dose 0.1-3 µM
NCI-H460 = experiment: Growth inhibition of human NCI-H460 cells incubated for 48 hrs by SRB assay; type: functional; method in brief: as §2
T98G = experiment: Antiproliferative activity against human T98G cells assessed as inhibition of cell growth measured after 72 hrs by CCK8 method; type: functional, cell-based; method in brief: as §1
U-251 [12] = experiment: Antiproliferative activity against human Temozolomide-resistant U-251 cells assessed as inhibition of cell growth measured after 48 hrs by MTT assay; type: functional, cell-based; conditions: U-251, 48 h; method in brief: as §3
HCT-116 [13] = experiment: Downregulation of PD-L1 expression in human HCT-116 cells; type: functional, cell-based
Method in brief: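 HCT116 cells at 3 × 10⁵ per well were treated at various concentrations with or without 20 ng/mL IFN-γ for 48 h. Cells were stained with mouse anti-PD-L1 for 1 h in PBS/0.05% BSA, then FITC goat anti-mouse for 1 h. Surface FITC mean fluorescence intensity was measured by flow cytometry.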

GL26 [14] = experiment: Downregulation of HER2 expression in mouse GL26 cells incubated for 24 hrs by Western blot analysis; type: functional, cell-based; conditions: dose 0.1-3 µM
[15] = Antiproliferative activity against human patient-derived, TMZ-resistant and concurrent chemo-radiotherapy (CCRT)-resistant P1S cell assessed as inhibition of cell growth measured after 72 hrs by CCK8 method; type: functional, cell-based; method in brief: as §1
[16] = target: Heat shock protein HSP 90-alpha (Homo sapiens, UniProt P07900); experiment: Inhibition of human recombinant HSP90alpha preincubated for 30 mins followed by FITC-GM addition and mesured after 3 hrs by fluorescence polarization assay
LN-229 = experiment: Antiproliferative activity against human LN-229 cells assessed as inhibition of cell growth measured after 72 hrs by CCK8 method; type: functional, cell-based; conditions: LN-229, 72 h; method in brief: as §1
U-87 MG = experiment: Antiproliferative activity against human U-87 MG cells assessed as inhibition of cell growth measured after 72 hrs by CCK8 method; type: functional, cell-based, U-87MG ATCC; method in brief: as §1
NCI-H522 = experiment: Growth inhibition of human NCI-H522 cells incubated for 48 hrs by SRB assay; type: functional; method in brief: as §2
SNB-19 = experiment: Growth inhibition of human SNB-19 cells incubated for 48 hrs by SRB assay; type: functional; method in brief: as §2
HCT-116 [17] = experiment: Growth inhibition of human HCT-116 cells incubated for 48 hrs by SRB assay; type: functional; method in brief: as §2
GL26 [18] = experiment: Upregulation of HSP70 expression in mouse GL26 cells incubated for 24 hrs by Western blot analysis; type: functional, cell-based; conditions: dose 0.1-3 µM
SF-295 = experiment: Growth inhibition of human SF-295 cells incubated for 48 hrs by SRB assay; type: functional; method in brief: as §2
U-251 [19] = experiment: Downregulation of Akt phosphorylation expression at Ser 473 residues in human Temozolomide-resistant U-251 cells incubated for 24 hrs by Western blot analysis; type: functional, cell-based; conditions: dose 0.1-3 µM

C#CCN(C)CCCOc1ccc(N(CC)C(=O)c2cc(C(C)C)c(O)cc2O)cc1Cl
Activity (U-251 [1]): Dose-Dependent Effect
inhibition in vivo at 25 mg/kg [2]: 59.8%
IC50 (A 172): 890 nM
GI50 (K562): 70 nM
Activity (GL26 [3]): Dose-Dependent Effect
IC50 [4]: 4580 nM
GI50 (SF-268): 1430 nM
GI50 (A549): 140 nM
IC50 [5]: 2930 nM
IC50 [6]: 1450 nM
GI50 (SW-620): 240 nM
GI50 (SNB-75): 860 nM
GI50 (U-251 [7]): 370 nM
GI50 (SF-539): 310 nM
GI50 (RPMI-8226): 330 nM
IC50 [8]: 890 nM
IC50 [9]: 490 nM
Activity (GL26 [10]): Dose-Dependent Effect
Activity (U-251 [11]): Dose-Dependent Effect
GI50 (NCI-H460): 50 nM
IC50 (T98G): 460 nM
IC50 (U-251 [12]): 260 nM
Activity (HCT-116 [13]): Active
Activity (GL26 [14]): Dose-Dependent Effect
IC50 [15]: 680 nM
IC50 [16]: 16 nM
IC50 (LN-229): 310 nM
IC50 (U-87 MG): 360 nM
GI50 (NCI-H522): 70 nM
GI50 (SNB-19): 440 nM
GI50 (HCT-116 [17]): 80 nM
Activity (GL26 [18]): Dose-Dependent Effect
GI50 (SF-295): 320 nM
Activity (U-251 [19]): Dose-Dependent Effect
